Experiments:
[1] = test system: bacterial DNA; details: bacterial DNA present in skin injury; cited from earlier work
[2] = test system: C57BL/6J mice; test: Survival of mice after APAP overdose; format: in vivo, mouse (C57BL/6J); details: APAP 600 mg/kg oral gavage, within 24 hours
Outline: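 Fasted C57BL/6J mice were dosed by oral gavage with APAP dissolved in warm saline, at several doses including 600 mg/kg, and survival was tracked (n ≥ 9 per group). In the 24-h treatment arm, peptide was given intravenously at 100 µg/dose, 6, 12 and 18 h after APAP.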

[3] = test system: liver of APAP-treated mice; test: Serum ALT; format: in vivo, mouse; details: APAP 600 mg/kg oral gavage; 6 to 36 hours after overdose
Outline: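 Fasted mice received APAP 600 mg/kg, dissolved in warm saline, by oral gavage. Hepatocyte necrosis was followed over time by serum ALT, and liver sections were examined by H&E histopathology. Groups had at least five mice, and each experiment was done at least twice. Data are mean ± SEM, analysed by t test or one-way ANOVA.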

[4] = test system: liver; test: Histopathology of liver sections; format: in vivo, mouse; details: APAP 600 mg/kg, H&E-stained liver sections, up to 24 hours
Outline: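 APAP (600 mg/kg) was given in warm saline by oral gavage to fasted mice. Livers were taken at times up to 24 h. Necrotic areas were scored on sections stained with hematoxylin and eosin. Groups had at least five mice, and experiments were repeated at least twice. Data are mean ± SEM.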

[5] = test system: pro-inflammatory mediators in liver and serum; test: Cytokine/chemokine ELISA in liver lysates and serum of APAP-treated mice; format: in vivo, mouse; details: APAP 600 mg/kg, as early as 6 hours
Outline: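 Fasted mice received APAP (600 mg/kg) dissolved in warm saline by oral gavage; controls received vehicle. TNF-α, CXCL1, CXCL2 and CXCL6 were measured by ELISA in liver lysates and serum over a time course after overdose. Groups had at least five mice, and experiments were run at least twice. Data are mean ± SEM, compared by one-way ANOVA.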

[6] = test system: neutrophils in the liver; test: Neutrophil recruitment to the liver; format: in vivo, mouse (LysM-eGFP); details: APAP-treated LysM-eGFP mice, time course
Outline: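 LysM-eGFP mice were fasted and given oral APAP in warm saline. Neutrophils were counted in the liver by their GFP signal using confocal intravital microscopy over the injury time course. Extracellular DNA was visualised with i.v. Sytox green (2 µL of 5 mM). Groups had at least five mice, with experiments repeated at least twice. Data are mean ± SEM.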

[7] = test system: myeloperoxidase (MPO) activity in liver; test: MPO activity in liver lysates; format: in vivo, mouse; details: APAP-treated C57BL/6J mice
Outline: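 MPO activity was measured in liver lysates as an estimate of neutrophil infiltration. C57BL/6J mice were fasted, then dosed with APAP in warm saline by oral gavage. Treatment arms received 100 µg peptide i.v. at 6, 12 and 18 h after overdose. Groups had at least five mice, and each experiment was run at least twice. Data are mean ± SEM, compared by t test or one-way ANOVA.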

[8] = test system: APAP-induced liver injury; details: reducing agent; cited from earlier work
[9] = cited from earlier work
[10] = test system: extracellular DNA and MIG30 staining in the liver; test: Enzymatic removal of DNA and MIG30 staining from the injured liver; format: in vivo, mouse; details: APAP-treated mice, MIG30-TAMRA 20 µg; hyaluronidase 1,000 U or heparinase III 100 µg i.v.; up to 10 minutes
Outline: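 Fasted mice received APAP (dissolved in warm saline) by oral gavage. They then received i.v. Sytox green and 20 µg TAMRA-labelled peptide. Next they were given i.v. hyaluronidase (1,000 U) or heparinase III (100 µg); DNase 1 (1,000 U) was given similarly. Mean fluorescence intensity of DNA and peptide in liver was followed by confocal intravital microscopy for up to 10 minutes.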

Molecule: CXCL10: chemokine CXCL10
- binding to bacterial DNA [1]: bind to bacterial DNA

Molecule: CC(=O)Nc1ccc(O)cc1 [APAP, Acetaminophen]
- mortality [2]: 40%
- liver damage (serum ALT levels) [3]: significant liver damage as early as 6 hours after APAP intoxication and up to 36 hours after the overdose
- hepatic necrosis (histopathology) [4]: extensive hepatic necrosis
- CXCL1 produced in the liver [5]: significant amounts
- CXCL2 produced in the liver [5]: significant amounts
- CXCL6 produced in the liver [5]: significant amounts
- TNF-α produced in the liver [5]: significant amounts
- neutrophil infiltration in the liver [6]: profound neutrophil infiltration was observed between 12 and 36 hours after injury, which was maximal at the 24‐hour timepoint
- neutrophils in liver by MPO assay [7]: presence of neutrophils predominantly 24 hours after APAP treatment

Molecule: CC(=O)N[C@@H](CS)C(=O)O [N‐acetylcysteine]
- effect on APAP-induced liver injury and inflammation [8]: effective only if given soon after the APAP challenge or as a pretreatment

Molecule: CXCL11: chemokine CXCL11
- binding to bacterial DNA [1]: bind to bacterial DNA

Molecule: KKVLKVRKAQRSRQKKTT [control peptide]
- GAG binding [9]: poor GAG affinity

Molecule: hyaluronidase
- removal of MIG30 staining from liver by glycosidase [10]: Neither the DNA nor the MIG30 staining were significantly removed

B1: CXCL9: full-length chemokine CXCL9 (protein, UniProt Q07325 1-125, looked up)
chain: MKKSGVLFLLGIILLVLIGVQGTPVVRKGRCSCISTNQGTIHLQSLKDLKQFAPSPSCEKIEIIATLKNGVQTCLNPDSADVKELIKKWEKQVSQKKKQKNGKKHQKKKVLKVRKSQRSRQKKTT
modifications: full-length
- binding to bacterial DNA [1]: bind to bacterial DNA

B2: heparinase: Heparinase III produced and provided by A. Kungl (protein, UniProt Q59289 25-659, looked up)
Heparin-sulfate lyase: QSSSITRKDFDHINLEYSGLEKVNKAVAAGNYDDAAKALLAYYREKSKAREPDFSNAEKPADIRQPIDKVTREMADKALVHQFQPHKGYGYFDYGKDINWQMWPVKDNEVRWQLHRVKWWQAMALVYHATGDEKYAREWVYQYSDWARKNPLGLSQDNDKFVWRPLEVSDRVQSLPPTFSLFVNSPAFTPAFLMEFLNSYHQQADYLSTHYAEQGNHRLFEAQRNLFAGVSFPEFKDSPRWRQTGISVLNTEIKKQVYADGMQFELSPIYHVAAIDIFLKAYGSAKRVNLEKEFPQSYVQTVENMIMALISISLPDYNTPMFGDSWITDKNFRMAQFASWARVFPANQAIKYFATDGKQGKAPNFLSKALSNAGFYTFRSGWDKNATVMVLKASPPGEFHAQPDNGTFELFIKGRNFTPDAGVFVYSGDEAIMKLRNWYRQTRIHSTLTLDNQNMVITKARQNKWETGNNLDVLTYTNPSYPNLDHQRSVLFINKKYFLVIDRAIGEATGNLGVHWQLKEDSNPVFDKTKNRVYTTYRDGNNLMIQSLNADRTSLNEEEGKVSYVYNKELKRPAFVFEKPKKNAGTQNFVSIVYPYDGQKAPEISIRENKGNDFEKGKLNLTLTINGKQQLVLVP
- removal of MIG30 staining from liver by glycosidase [10]: Neither the DNA nor the MIG30 staining were significantly removed
